We go through 18 molecules from ChEMBL document CHEMBL1142977, “1,4-benzodiazepines as inhibitors of respiratory syncytial virus. The identification of a clinical candidate” (J Med Chem, 2007).

≈ marks a conversion by molar mass, not a printed value. A value given as a limit tells only on which side of the number the result lay.

Series [1] concerns Respiratory syncytial virus. The series can be described thus: Antiviral activity against RSV RSS in Hep2 cells by XTT assay. Format: functional, organism-based, HEp-2. Conditions: for IC50: human respiratory syncytial virus, RSS, HEp-2; call rule not given here. The essentials: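 HEp-2 cells infected with RSV RSS strain in the presence of compound, incubated 6 days at 37 °C. Residual viability was read by XTT metabolism to a coloured product, and IC50 was derived.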
Background: Tetrazolium assays rely on reduction of a dye to a coloured formazan, in cell work by metabolically active cells.

Series [2] in a line: Cytotoxicity against RSV RSS infected Hep2 cells by ELISA. In kind it is cell-based. Conditions: human, hep-2.
Series [3] can be described thus: Cytotoxicity against RSV RSS infected Hep2 cells by XTT assay. Conditions: human, hep-2. In kind it is cell-based. The essentials: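 Same XTT format (HEp-2 cells, 6 days at 37 °C, XTT read-out) run in parallel without virus. TD50 is the concentration giving 50% cell death in the absence of virus.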
Series [4] can be described thus: Cytotoxicity against RSV RSS infected Hep2 cells by plaque assay. Format: cell-based. Conditions: human, hep-2.
Series [5] deals with Respiratory syncytial virus. The series can be described thus: Antiviral activity against RSV RSS in Hep2 cells by plaque assay. In kind it is functional, organism-based, HEp-2. Conditions: for IC50: human respiratory syncytial virus, RSS, HEp-2. A digest of the protocol:
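HEp-2 monolayers infected with RSV RSS strain and allowed 2 h adsorption. Compound was then added in medium with 0.6% agarose and incubated 5 days at 37 °C. Monolayers were fixed, the overlay removed, and plaques stained with methylene blue.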

Series [6] in a line: Aqueous solubility at pH 7.0. Format: physicochemical.
For series [7], the system named is Respiratory syncytial virus. In words: Antiviral activity against RSV RSS in Hep2 cells by ELISA. Format: functional, organism-based, HEp-2. To be noted: for IC50: human respiratory syncytial virus, RSS, HEp-2. A digest of the protocol:
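HEp-2 cells infected with RSV RSS strain and exposed to compound for 3 days at 37 °C. Monoclonal antibodies to RSV F, N and P proteins were detected with an enzyme-linked secondary antibody. Substrate conversion to a coloured product was read by optical density, and IC50 was derived.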
A general note: In an ELISA, binding on a coated surface is turned into a signal by an enzyme label.

A short description of series [8]: Cmax in rat at 5 mg/kg, po. Format: ADME, organism-based. Details: dose 5 mg/kg, route oral. Conditions: in vivo. The essentials: (§1)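 Rat, oral dose of 5 mg/kg in a lipid-based formulation, n = 3. Bioavailability was calculated relative to the 5 mg/kg intravenous dose.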
Series [9] in a line: Oral bioavailability in rat at 5 mg/kg, po in lipid based formulation. Format: ADME, organism-based. To be noted: in vivo. A digest of the protocol: as §1
Series [10] is described as follows: Volume of distribution in rat at 5 mg/kg, iv. To be noted: in vivo, read-out: Vss. Details: dose 5 mg/kg, route intravenous. Format: ADME, organism-based. The essentials:
(§2)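 Rat, single intravenous dose of 5 mg/kg, n = 3. Parameters were derived from plasma concentrations.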

Series [11] can be described thus: Oral bioavailability in rat at 5 mg/kg, po in 1% CMC suspension. Conditions: in vivo. Format: ADME, organism-based. The essentials:
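Rat, oral dose of 5 mg/kg given as a suspension in 1% carboxymethylcellulose. Bioavailability was estimated relative to intravenous dosing.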

Series [12] in a line: in vivo. To be noted: rat, plasma, po, 5 mg/kg.
A further series concerns the target Cytochrome P450 2D6 (Homo sapiens, UniProt P10635). The series can be described thus: Inhibition of CYP2D6. In kind it is ADME. A digest of the protocol:
(§3)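 CYP inhibition was assessed as an effect on the metabolism of isoform-specific probe substrates for CYP3A4, 1A2, 2D6, 2C9 and 2C19.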

The nature of series [13]: Fraction unbound ligand in dog serum. In kind it is ADME, cell-free, Canis lupus familiaris.
In series [14] the test system is Serum. In words: Protein binding in rat serum. Format: ADME, cell-free.
The nature of series [15]: Half life in rat at 5 mg/kg, po. To be noted: in vivo.
The nature of series [16]: in vivo. To be noted: rat, plasma, iv, 5 mg/kg.
Series [17] deals with Serum. In words: Protein binding in dog serum. Format: ADME, cell-free, Canis lupus familiaris.
The target of another series is Cytochrome P450 2C19 (Homo sapiens, UniProt P33261). The series can be described thus: Inhibition of CYP2C19. Format: ADME. A digest of the protocol:
as §3

For another series, the target named is T1, Cytochrome P450 1A2 (Homo sapiens, UniProt P05177).
T1 sequence (P05177 whole entry): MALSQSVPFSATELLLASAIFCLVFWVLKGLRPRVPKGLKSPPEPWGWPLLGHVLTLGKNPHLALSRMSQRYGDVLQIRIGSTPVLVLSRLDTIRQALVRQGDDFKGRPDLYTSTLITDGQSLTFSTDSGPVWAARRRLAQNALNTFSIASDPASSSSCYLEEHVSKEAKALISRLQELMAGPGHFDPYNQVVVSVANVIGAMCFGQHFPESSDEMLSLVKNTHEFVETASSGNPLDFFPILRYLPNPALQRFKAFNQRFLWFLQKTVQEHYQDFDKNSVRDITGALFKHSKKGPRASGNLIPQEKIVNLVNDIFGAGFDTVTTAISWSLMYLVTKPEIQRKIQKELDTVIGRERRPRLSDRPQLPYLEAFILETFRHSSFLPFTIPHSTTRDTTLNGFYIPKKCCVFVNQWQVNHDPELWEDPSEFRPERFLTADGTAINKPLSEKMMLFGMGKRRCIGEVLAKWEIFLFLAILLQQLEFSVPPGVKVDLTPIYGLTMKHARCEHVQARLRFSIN
In words: Inhibition of CYP1A2. In kind it is ADME. The essentials: as §3

Series [18] relates to Serum. The series can be described thus: Protein binding in human serum. In kind it is ADME, cell-free.
Series [19] in a line: Fraction unbound ligand in rat serum. Format: ADME, cell-free.
The nature of series [20]: Apparent permeability coefficient assessed using MDCK cells. In kind it is ADME, cell-based, Canis lupus familiaris. Conditions: dog.
Series [21] in a line: Fraction unbound ligand in human serum. In kind it is ADME, cell-free.
The nature of series [22]: Cmax in rat at 5 mg/kg, iv. To be noted: in vivo. The arrangement: dose 5 mg/kg, route intravenous. In kind it is ADME, organism-based. The essentials:
as §2

The next series concerns the target Cytochrome P450 3A4 (Homo sapiens, UniProt P08684). The series can be described thus: Inhibition of CYP3A4. In kind it is ADME. A digest of the protocol: as §3
The next series deals with Cytochrome P450 2C9 (Homo sapiens, UniProt P11712). In words: Inhibition of CYP2C9. In kind it is ADME. A digest of the protocol:
as §3

Series [23] can be described thus: Half life in rat at 5 mg/kg, iv. Conditions: in vivo.

Chain of Cytochrome P450 3A4 (P08684 whole entry): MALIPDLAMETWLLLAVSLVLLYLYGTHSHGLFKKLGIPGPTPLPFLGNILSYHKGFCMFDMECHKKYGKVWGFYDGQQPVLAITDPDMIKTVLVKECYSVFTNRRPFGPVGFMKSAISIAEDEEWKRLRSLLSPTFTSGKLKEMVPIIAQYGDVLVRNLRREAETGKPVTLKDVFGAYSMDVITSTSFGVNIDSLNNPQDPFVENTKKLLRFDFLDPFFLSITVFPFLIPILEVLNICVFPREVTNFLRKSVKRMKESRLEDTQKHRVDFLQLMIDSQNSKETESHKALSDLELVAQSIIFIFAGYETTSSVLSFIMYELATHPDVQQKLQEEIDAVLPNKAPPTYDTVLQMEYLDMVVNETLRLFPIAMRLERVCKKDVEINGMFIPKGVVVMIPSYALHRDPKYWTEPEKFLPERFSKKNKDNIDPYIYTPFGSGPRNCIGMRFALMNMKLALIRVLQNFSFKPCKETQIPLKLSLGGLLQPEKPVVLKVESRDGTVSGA
Chain of Cytochrome P450 2C19 (P33261 whole entry): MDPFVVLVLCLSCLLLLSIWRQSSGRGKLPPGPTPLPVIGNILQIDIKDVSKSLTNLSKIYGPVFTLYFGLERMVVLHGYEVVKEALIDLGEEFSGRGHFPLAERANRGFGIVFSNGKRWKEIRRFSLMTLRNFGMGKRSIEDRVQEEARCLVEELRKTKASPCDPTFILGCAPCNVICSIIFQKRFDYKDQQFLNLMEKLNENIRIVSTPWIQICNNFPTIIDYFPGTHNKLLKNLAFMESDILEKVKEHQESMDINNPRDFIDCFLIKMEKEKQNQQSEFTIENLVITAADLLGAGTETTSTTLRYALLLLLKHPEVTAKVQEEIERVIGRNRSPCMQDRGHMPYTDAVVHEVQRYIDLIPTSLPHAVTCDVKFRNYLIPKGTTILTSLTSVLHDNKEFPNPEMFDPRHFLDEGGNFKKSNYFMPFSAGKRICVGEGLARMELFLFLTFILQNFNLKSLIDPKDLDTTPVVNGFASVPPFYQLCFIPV
Chain of Cytochrome P450 2C9 (P11712 whole entry): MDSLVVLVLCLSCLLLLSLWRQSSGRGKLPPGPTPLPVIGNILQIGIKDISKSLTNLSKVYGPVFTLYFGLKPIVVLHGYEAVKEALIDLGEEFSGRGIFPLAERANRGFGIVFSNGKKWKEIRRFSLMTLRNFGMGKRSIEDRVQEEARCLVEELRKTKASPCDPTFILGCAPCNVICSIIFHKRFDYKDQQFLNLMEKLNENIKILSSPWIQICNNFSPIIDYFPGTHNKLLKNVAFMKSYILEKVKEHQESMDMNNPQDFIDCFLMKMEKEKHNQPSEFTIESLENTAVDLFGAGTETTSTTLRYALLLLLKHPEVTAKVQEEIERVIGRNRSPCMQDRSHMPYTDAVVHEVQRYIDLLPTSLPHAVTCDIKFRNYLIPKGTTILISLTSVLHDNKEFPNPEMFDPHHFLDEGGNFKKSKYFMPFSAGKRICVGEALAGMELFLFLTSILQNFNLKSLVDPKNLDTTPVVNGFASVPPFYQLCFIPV
Chain of Cytochrome P450 2D6 (P10635 whole entry, canonical isoform): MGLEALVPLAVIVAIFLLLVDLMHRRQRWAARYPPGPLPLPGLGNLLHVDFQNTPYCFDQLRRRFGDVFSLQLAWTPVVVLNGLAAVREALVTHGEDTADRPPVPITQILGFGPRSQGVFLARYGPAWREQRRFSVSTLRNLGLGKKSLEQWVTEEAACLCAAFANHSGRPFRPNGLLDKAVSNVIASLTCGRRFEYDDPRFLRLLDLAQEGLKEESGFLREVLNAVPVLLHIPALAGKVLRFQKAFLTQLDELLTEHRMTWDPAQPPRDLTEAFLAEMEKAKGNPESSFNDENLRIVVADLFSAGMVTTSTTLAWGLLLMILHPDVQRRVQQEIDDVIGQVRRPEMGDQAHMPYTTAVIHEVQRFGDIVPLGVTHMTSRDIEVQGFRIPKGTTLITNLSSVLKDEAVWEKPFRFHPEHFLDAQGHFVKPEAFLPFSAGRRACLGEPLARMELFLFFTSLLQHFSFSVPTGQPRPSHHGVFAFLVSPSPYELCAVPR

For `O=C(Nc1ccccc1F)N[C@@H]1N=C(c2ccccc2)c2ccccc2NC1=O`, in series [1], the TD50 is over 50 µM. Also, half-maximal inhibition in [1] (IC50) required 27800 nM. Also, the Activity result in series [2], in [3] and in [4] was “Non-toxic” each time.

Take `O=C(NC1N=C(c2ccccc2)c2ccccc2NC1=O)C1CCCCC1` (stereo not given): in series [1], the TD50 was over 50 µM and the IC50 (in general, the concentration needed to halve the response being measured) came to 12600 nM.

As for `O=C(N[C@@H]1N=C(c2ccccc2)c2ccccc2NC1=O)C1CCCCC1`, in [1], the TD50 is over 50 µM and the IC50 is over 50000 nM.

In [1], `COc1cc([N+](=O)[O-])ccc1C(=O)NC1N=C(c2ccccc2)c2ccccc2NC1=O` (stereo not given) gave a TD50 of over 50 µM and an IC50 of 2000 nM.

In [1], `O=C(N[C@H]1N=C(c2ccccc2)c2ccccc2NC1=O)c1cc(Cl)ccc1N1CCS(=O)(=O)CC1` registered a TD50 of over 50 µM and an IC50 of 2200 nM.

For `O=C(N[C@H]1N=C(c2ccccc2)c2ccccc2NC1=O)C1CCCCC1`, in series [1], the TD50 was over 50 µM and the IC50 was determined as 3300 nM.

In series [1], `O=C(N[C@H]1N=C(c2ccccc2)c2ccccc2NC1=O)c1ccc(F)cc1N1CCCCC1` showed a TD50 of over 50 µM and an IC50 of 7500 nM.

Consider `O=C(Nc1ccccc1F)N[C@H]1N=C(c2ccccc2)c2ccccc2N(CC(=O)N2CCOCC2)C1=O`, for which, in [1], the TD50 was over 50 µM and the IC50 was over 50000 nM.

In series [1], `O=C(Nc1ccccc1F)NC1N=C(c2ccccc2)c2ccccc2NC1=O` (stereo not given) yielded a TD50 of over 50 µM. The same molecule came in with an IC50 in series [1] of 27800 nM. Besides, the Activity result in series [2], in series [3] and in series [4] was “Non-toxic” throughout.

In [1], `CCNC(=O)CN1C(=O)[C@@H](NC(=O)Nc2ccccc2F)N=C(c2ccccc2)c2ccccc21` registered a TD50 of over 50 µM and an IC50 of over 50000 nM.

On to `COc1cc(S(C)(=O)=O)ccc1C(=O)N[C@H]1N=C(c2ccccc2)c2ccccc2NC1=O`, for which the TD50 in series [1], in series [5] and in series [7] was over 50 µM throughout. Also, the IC50 in series [1] is 500 nM; in series [5], 500 nM; in [7], 600 nM. Also, in [6], the concentration in solution (solubility) was 22 µg/mL (≈ 47.5 µM).

Consider `O=C(N[C@H]1N=C(c2ccccc2)c2ccccc2NC1=O)c1ccc(N2CCOCC2)cc1Cl`, for which the TD50 in series [1], in series [5] and in series [7] was over 50 µM each time. The figures for the IC50 in series [1], in series [5] and in series [7] were 1400 nM, 800 nM and 1500 nM, respectively. Moreover, the concentration in solution in series [6] (solubility) came to 0.9 µg/mL (≈ 1.89 µM).

In series [1], `O=C(CN1C(=O)[C@@H](NC(=O)Nc2ccccc2F)N=C(c2ccccc2)c2ccccc21)Nc1ccncc1` displayed a TD50 of over 50 µM and an IC50 of 14200 nM.

With `O=C(Nc1ccccc1F)N[C@H]1N=C(c2ccccc2)c2ccccc2NC1=O` [RSV-604], the values for the Cmax in series [8] and in [22] were 910 ng/mL and 3300 ng/mL, respectively. The results for the bioavailability in [9] and in series [11] were over 90% and under 40%, respectively. In addition, the Vd in [10] turned out to be 2.2 L/kg. Moreover, the TD50 in series [1], in [5] and in [7] was over 50 µM each time. In addition, the IC50 in series [1] turned out to be 900 nM; in series [5], 700 nM; in series [7], 1400 nM. Moreover, the results for the AUC(0-inf) in the series “in vivo [12]” and in the series “in vivo [16]” were 10900 ng·h/mL and 11700 ng·h/mL, respectively. In addition, the Activity result on Cytochrome P450 2D6 was “Not Active”; in the series on Serum [14], 95%; with Serum [17], 95%; on Cytochrome P450 2C19, “Not Active”; on Cytochrome P450 1A2 it was “Not Active”; in the series with Serum [18], 95%. In addition, the Activity entry is reported as “Non-toxic” in series [2]; “Not Active” at Cytochrome P450 3A4; “Non-toxic” in series [3]; “Not Active” at Cytochrome P450 2C9; “Non-toxic” in series [4]. Moreover, the fraction unbound in series [13], in series [19] and in series [21] was 0.05 each time. Besides, the half-life (usually the time in which the quantity being followed falls by half) is 2.6 h in [15] and 3.8 h in series [23]. For the same molecule, the solubility – broadly, the dissolved amount per volume that the medium holds – in series [6] came to 4.1 µg/mL (≈ 10.6 µM). In addition, the Papp (commonly the rate of passage across a membrane or cell layer, normalised by area and donor concentration) in series [20] is 13 ×10⁻⁶ cm/s.

In [1], `O=C(N[C@H]1N=C(c2ccccc2)c2ccccc2NC1=O)c1cccnc1N1CCOCC1` returned a TD50 of over 50 µM and an IC50 of 2900 nM.

For `COc1cc([N+](=O)[O-])ccc1C(=O)N[C@H]1N=C(c2ccccc2)c2ccccc2NC1=O`, the TD50 in [1], in series [5] and in [7] was over 50 µM throughout. Further, the IC50 in series [1] amounted to 900 nM; in [5], 500 nM; in [7], 1000 nM.

In series [1], `COc1cc([N+](=O)[O-])ccc1C(=O)N[C@@H]1N=C(c2ccccc2)c2ccccc2NC1=O` registered a TD50 of over 50 µM and an IC50 of 21200 nM.

Turning to `O=C(N[C@H]1N=C(c2ccccc2)c2ccccc2NC1=O)c1cc(F)ccc1N1CCS(=O)(=O)CC1`, in series [1], the TD50 is over 50 µM and the IC50 amounted to 700 nM.
